# Screens deposited in PubChem by several laboratories.
# APP 5'UTR act: APP 5'UTR luciferase reporter activation; AID 1276; activation, % at 2 µM; SH-SY5Y APP 5'UTR luciferase reporter, luminescence; zero percent = DMSO vehicle wells; 190,000 tested, 1% active;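 active = activation above a set limit, based on mean plus 3 SD of controls, cut at about 140% in these data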
# STAT1 activator: STAT1 signaling activation | NIH 3T3 STAT1-luciferase reporter, IFN-gamma, luminescence; 100% = IFN-gamma alone, no compound | 200,000 tested, 2.6% active | activation (% of control), % at 5.5 µM;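 active = activation above the screen-wide mean activation plus 3 SD, cut at about 130% in these data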;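 also: raw ratio to IFN-gamma control signal so 100% means no change and 0% no light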
# STAT3 act: STAT3 signaling activation | U3A cells, IL-6 STAT3-luciferase reporter, luminescence; 100% = signal with IL-6 EC80 alone | activation (% of control), % at 5.6 µM | 190,000 tested, 0.91% active;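 active = activation above the screen-wide mean of compound activation plus 3 SD, cut at about 130% in these data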;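 also: 0% = background luminescence of wells with medium and substrate only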
#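 Assay system – human STAT1-deficient U3A cells with stable STAT3-luciferase reporter · Also added – IL-6 (33 ng/mL) · Schedule – compound 1 h, then IL-6 6 h at 37 °C · Technique – reporter luminescence signal · Evaluation – % activation versus median of IL-6-stimulated wells · Benchmarks – IL-6-only wells as 100% reference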
# STAT3 inh-1: inhibitors of IL-6 induced STAT3 signaling | U3A cells, IL-6 STAT3-luciferase reporter, luminescence; host cell line lacks STAT1 | inhibition, % at 5.5 µM | 190,000 tested, 0.89% active | AID 862;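 active = inhibition above the mean inhibition across all screened compounds plus 3 SD, cut at about 44% in these data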;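 also: 0% = DMSO only wells and 100% = 100 µM nifuroxazide control wells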
# NF-kB neuron act: raises NF-kB expression in human neuronal cells. fold change at 12.5 µM. AID 1239. 190,000 tested, 1.6% active. NF-kB reporter expression; stronger effect = higher value; in the data active = fold change above about 3.3
# STAT1 blocker: inhibitors of IFN-gamma induced STAT1 signaling; NIH 3T3 STAT1-luciferase reporter, luminescence; 200,000 tested, 0.35% active; inhibition, % at 5.5 µM;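 active = inhibition above a set limit, the mean inhibition across all tested compounds plus 3 SD, cut at about 34% in these data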;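 also: 0% = IFN-gamma with DMSO and 100% = IFN-gamma with 300 µM nifuroxazide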
# STAT3 inh-2: STAT3 inhibition, confirmation assay. shares compounds with STAT3 inh-1. U3A cells, IL-6 STAT3 luciferase reporter, luminescence; cell line lacks STAT1. inhibition, % at 5.7 µM. 1,200 tested, 45% active. AID 1265;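 active = inhibition above the hit cutoff computed for the primary STAT3 screen, cut at about 44% in these data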;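 also: 0% = IL-6 plus DMSO and 100% = IL-6 plus nifuroxazide control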
# NFkB inh STAT3ct: NF-kappaB inhibition in STAT3 inhibitor counter-screen; shares compounds with STAT3 inh-1; HEK293T NF-kB luciferase reporter, TNF-alpha induced; inhibition, % at 5.7 µM; 1,200 tested, 36% active; AID 1308;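 active = inhibition above the mean of solvent-only control wells plus 3 SD, cutoff set per campaign, cut at about 13% in these data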;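 also: 0% = TNF-alpha with DMSO and 100% = TNF-alpha with MG high control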
# STAT1 inh STAT3c: counter-screen for STAT3 inhibitors: STAT1 inhibition | NIH 3T3 STAT1-luciferase reporter, IFN-gamma induced, luminescence | 1,200 tested, 27% active | shares compounds with STAT3 inh-1 | inhibition, % at 5.7 µM;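 active = inhibition above the mean plus 3 SD of solvent-only control wells, limit set per screening run, cut at about 16% in these data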;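 also: 0% = DMSO with IFN-gamma and 100% = nifuroxazide control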
# * = called active by the depositor; x = no result given; ! = not active in a repeat. This is a sample that favours compounds with a hit; in the whole collection about 5.1% have one here.
SMILES,APP 5'UTR act,STAT1 activator,STAT3 act,STAT3 inh-1,NF-kB neuron act,STAT1 blocker,STAT3 inh-2,NFkB inh STAT3ct,STAT1 inh STAT3c
CCN(CC)S(=O)(=O)c1ccc(N=N/C(C(C)=O)=C(/C)O)cc1,-13.0,97.9,104.1,-4.6,1.11,2.2,x,x,x
O=C(c1cc(COc2c(F)cccc2F)on1)N1CCC(c2ccncc2)CC1,-6.6,76.5,57.0,52.9*,0.93,24.6,59.0*,18.3*,19.5*
CC1CCC(C(C)C)C(OC(=O)Cn2c(-c3ccccc3)[n+](C)c3ccccc32)C1 (stereo not given),19.4,82.2,56.8,52.8*!,0.77,20.2,34.3,3.1,22.2*
CCc1cccc(C)c1NC(=O)CO/N=C(\N)CC(=O)NC1CCCCC1,-0.9,101.5,109.6,-6.0,1.1,0.1,x,x,x
Cc1ccccc1OC1C(=O)N(Cc2ccc3c(c2)OCO3)C1c1sccc1C (stereo not given),16.3,95.7,96.9,14.7,0.83,4.7,x,x,x
CCc1ccc(NC(=O)c2ccc3nc(N)sc3c2)cc1,52.4,123.8,106.2,-1.3,2.57,-26.1,x,x,x
O=C(CSc1cnc2ccccc2n1)c1ccc(F)cc1,188.9*,115.1,52.1,58.1*,4.11*,-17.1,-2.7,-37.1,-69.6
c1ccc(CCNc2ncnc3ccccc23)cc1,88.7,100.5,25.6,89.8*,2.49,-2.6,82.8*,22.9*,-23.2
CN(Cc1ccccc1)C(=O)COC(=O)C1CCN(S(=O)(=O)c2cccs2)CC1,4.2,95.6,105.5,-2.6,1.06,4.4,x,x,x
N#C/C(=C\c1ccc([N+](=O)[O-])cc1)c1nc(C2CC2)cs1,28.8,105.6,92.5,8.5,1.5,-6.2,x,x,x
COc1ccc(OC)c(NC(=O)c2nc3ccccc3s2)c1,39.4,120.8,109.1,-9.9,0.9,-25.6,x,x,x
c1ccc(-c2cn3c4c(sc3n2)CCCC4)cc1,87.8,75.4,33.4,82.4*,1.61,26.8,58.7*,49.9*,11.7
Clc1ccc2nc(-c3ccc(Br)s3)cn2c1,229.6*,95.7,50.5,58.5*,3.49*,4.7,-30.6,-33.6,-140.0
COc1ccc(NC(=S)Nc2ncccc2C)c(OC)c1,57.6,122.9,66.2,46.7*,1.71,-25.6,39.9,-16.5,-42.4
CN=c1scc(C)n1/N=C/c1ccc2c(c1)OCO2,208.6*,119.7,62.5,48.9*,8.6*,-21.6,13.6,-22.3,-130.2
O=C(Nc1ccc(SC(F)(F)F)cc1)c1ccccn1,149.6*,76.4,52.1,61.5*,1.19,24.4,23.6,-20.7,-118.6
Cc1ccc(-n2nc(C)c3c2NC2=C(C(=O)CC(C)(C)C2)C3c2ccccc2OCC(=O)O)cc1 (stereo not given),-3.8,90.2,102.3,-1.3,1.04,8.4,x,x,x
c1ccc(C2=Nc3ccccc3NC(c3ccccc3)C2)cc1 (stereo not given),18.4,123.0,110.4,-7.9,2.97,-25.7,x,x,x
Clc1ccc(-c2nnc(-c3ccccc3)o2)c(Cl)c1,119.4,103.8,55.8,58.6*,4.97*,-4.2,33.8,-5.2,-77.3
CCC1CCCCN1C(=O)c1cc(COc2ccc3ncccc3c2)on1 (stereo not given),-12.2,74.9,27.7,84.6*,0.82,25.9,82.6*,32.2*,20.8*
CCC(=O)N1CCN(c2ccc(NC(=O)c3cc4ccccc4o3)cc2Cl)CC1,-14.3,92.5,61.1,49.0*,0.35,8.1,34.3,-3.0,-13.6
CCCCNC(=O)/C(C#N)=C/c1ccc(F)cc1F,27.6,101.6,94.0,12.1,0.94,-2.1,x,x,x
COc1ccc(C(=O)Nn2c(SCC(=O)NC3CCCCC3)nc3ccccc3c2=O)cc1,109.9,73.9,60.5,51.3*,1.56,28.4,8.9,-2.4,-54.3
c1ccc2sc(NN=C3CCCCCC3)nc2c1,149.1*,66.4,40.1,75.4*,2.94,34.3*,38.5,7.4,-83.0
Cc1cc(C(=O)COc2ccccc2C(N)=O)c(C)n1CC1CCCO1 (stereo not given),22.1,77.0,43.7,72.9*,1.17,24.5,70.4*,21.8*,16.5*
SMILES,APP 5'UTR act,STAT1 activator,STAT3 act,STAT3 inh-1,NF-kB neuron act,STAT1 blocker,STAT3 inh-2,NFkB inh STAT3ct,STAT1 inh STAT3c
N#Cc1cnc(SCC(=O)NNC(=O)COc2cccc3ccccc23)nc1N,1.3,101.0,102.2,-4.1,1,-1.1,x,x,x
NC(=O)c1ccc(N2CCN(S(=O)(=O)c3ccccc3)CC2)c([N+](=O)[O-])c1,-12.0,78.3,41.3,72.1*,0.92,24.5,70.8*,23.0*,28.3*
COC(=O)c1ccsc1NC(=O)c1ccccc1,-12.3,108.8,91.8,14.1,1.14,-9.4,x,x,x
CC(C)OC(=O)c1sc2nc(-c3ccccc3)ccc2c1N,168.3*,111.8,56.2,60.7*,0.79,-13.1,16.7,-23.4,-162.9
O=C(CSc1nncs1)NCc1ccc(F)cc1,24.0,104.1,100.5,1.0,1,-7.1,x,x,x
Cc1cc(-c2ccc(F)cc2)nc2cc(C(N)=O)nn12,-11.5,98.9,109.9,-13.8,0.85,1.1,x,x,x
Cc1cc(C(=O)CN2C(=O)c3ccccc3S2(=O)=O)c(C)n1-c1ccccc1,-35.0,103.6,51.1,58.6*,0.62,-4.0,78.0*,15.8*,58.4*
COc1ccccc1NC(=O)N1CCC(c2nc3ccccc3o2)CC1,0.6,104.9,101.6,6.8,0.81,-7.5,x,x,x
O=c1oc2ccccc2cc1-c1ccccc1,43.7,127.3,97.9,6.9,1.74,-31.7,x,x,x
O=C(O)Cc1ccc2sc(-c3ccccc3)nc2c1,3.3,107.7,102.5,-2.7,0.99,-8.6,x,x,x
O=C(NCC1CCCO1)c1sc2cc(Cl)ccc2c1Cl (stereo not given),46.6,122.7,82.7,19.5,2.69,-25.0,x,x,x
CC(C)n1c(NCCc2ccccc2)nc2c1c(=O)n(C)c(=O)n2C,3.9,76.0,64.9,45.3*,0.56,31.1,38.1,8.1,32.4*
O=C1NN=C(c2ccc(Br)cc2)CC1c1ccc(Cl)cc1 (stereo not given),-1.2,93.3,98.7,3.6,1.39,7.1,x,x,x
Cc1nn2cc(-c3ccccc3)nc2s1,113.9,144.2*,57.9,52.2*,5.4*,-48.6,11.9,-32.1,-97.8
